Data: ChEMBL document CHEMBL1151159, “Antineoplastic agents. 380. Isolation and X-ray crystal structure determination of isoaaptamine from the Republic of Singapore Hymeniacidon sp. and conversion to the phosphate prodrug hystatin 1” (2004)
Converted amounts (≈) assume the structure as drawn. The source made the active and inactive calls. No cut-off for these calls is given here.

How the values were obtained:
P388 = assay: Antineoplastic activity against mouse P388 cells; assay type: functional; details: read-out: ED50 (the source's name)
OVCAR-3 = assay: Antineoplastic activity against human OVCAR-3 cells; assay type: functional; details: read-out: ED50 (the source's name)
SF-295 = assay: Antineoplastic activity against human SF295 cells; assay type: functional; details: read-out: ED50 (the source's name)
A498 = assay: Antineoplastic activity against human A498 cells; assay type: functional; details: read-out: ED50 (the source's name)
KM-20L2 = assay: Antineoplastic activity against human KM20L2 cells; assay type: functional; details: read-out: ED50 (the source's name)
SK-MEL-5 = assay: Antineoplastic activity against human SK-MEL-5 cells; assay type: functional; details: read-out: ED50 (the source's name)
NCI-H460 = assay: Antineoplastic activity against human NCI-H460 cells; assay type: functional; details: read-out: ED50 (the source's name)
Enterococcus faecalis [1] = assay: Antimicrobial activity against Enterococcus faecalis at 64 ug/ml by broth microdilution susceptibility assay; assay type: functional, organism-based
In short: (§1)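 Bacteria tested by broth microdilution following the NCCLS standard for aerobically growing bacteria (M7-A4). MIC read as the lowest compound concentration that blocked all visible growth of the organism (optically clear wells).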

Neisseria gonorrhoeae = assay: Antimicrobial activity against Neisseria gonorrhoeae by broth microdilution susceptibility assay; assay type: functional; in short: as §1
Streptococcus pneumoniae = assay: Antimicrobial activity against Streptococcus pneumoniae by broth microdilution susceptibility assay; assay type: functional; in short: as §1
Candida albicans = assay: Antimicrobial activity against Candida albicans at 64 ug/ml by broth microdilution susceptibility assay; assay type: functional, organism-based
In short: (§2)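 Yeast panel (Candida albicans, Cryptococcus neoformans) tested by broth microdilution following the NCCLS reference method for yeasts (M27-A). MIC taken as the lowest compound concentration giving no visible growth (optically clear).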

Escherichia coli = assay: Antimicrobial activity against Escherichia coli at 64 ug/ml by broth microdilution susceptibility assay; assay type: functional, organism-based; in short: as §1
Staphylococcus aureus = assay: Antimicrobial activity against Staphylococcus aureus by broth microdilution susceptibility assay; assay type: functional; in short: as §1
Micrococcus luteus [2] = assay: Antimicrobial activity against Micrococcus luteus at 64 ug/ml by broth microdilution susceptibility assay; assay type: functional, organism-based; in short: as §1
Enterobacter cloacae = assay: Antimicrobial activity against Enterobacter cloacae at 64 ug/ml by broth microdilution susceptibility assay; assay type: functional, organism-based; in short: as §1
Cryptococcus neoformans [3] = assay: Antimicrobial activity against Cryptococcus neoformans at 64 ug/ml by broth microdilution susceptibility assay; assay type: functional, organism-based; in short: as §2
Cryptococcus neoformans [4] = assay: Antimicrobial activity against Cryptococcus neoformans by broth microdilution susceptibility assay; assay type: functional; in short: as §2
Micrococcus luteus [5] = assay: Antimicrobial activity against Micrococcus luteus by broth microdilution susceptibility assay; assay type: functional; in short: as §1
Enterococcus faecalis [6] = assay: Antimicrobial activity against Enterococcus faecalis by broth microdilution susceptibility assay; assay type: functional; in short: as §1
[7] = tested on: Stenotrophomonas maltophilia; assay: Antimicrobial activity against Stenotrophomonas maltophilia at 64 ug/ml by broth microdilution susceptibility assay; assay type: functional, organism-based; in short: as §1

EC50 (P388) | EC50 (OVCAR-3) | EC50 (SF-295) | EC50 (A498) | EC50 (KM-20L2) | EC50 (SK-MEL-5) | EC50 (NCI-H460) | MIC (Neisseria gonorrhoeae) | MIC (Streptococcus pneumoniae) | MIC (Staphylococcus aureus) | MIC (Cryptococcus neoformans [4]) | MIC (Micrococcus luteus [5]) | MIC (Enterococcus faecalis [6]) | SMILES | Activity (Enterococcus faecalis [1]) | Activity (Candida albicans) | Activity (Escherichia coli) | Activity (Micrococcus luteus [2]) | Activity (Enterobacter cloacae) | Activity (Cryptococcus neoformans [3]) | Activity [7]
3 µg/mL | – | – | – | > 10 µg/mL | – | > 10 µg/mL | < 0.5 µg/mL | 16 µg/mL | 64 µg/mL | – | – | – | COc1cc2ccnc3c2c(c1OP(=O)([O-])[O-])N(C)C=C3.[Na+].[Na+] [HYSTATIN 1] | inactive | inactive | inactive | inactive | inactive | inactive | –
0.28 µg/mL (≈ 1.23 µM) | 1.2 µg/mL (≈ 5.26 µM) | 2.6 µg/mL (≈ 11.4 µM) | 2.2 µg/mL (≈ 9.64 µM) | 2.3 µg/mL (≈ 10.1 µM) | 1.6 µg/mL (≈ 7.01 µM) | 2.4 µg/mL (≈ 10.5 µM) | < 0.5 µg/mL | 8 µg/mL (≈ 35 µM) | 16 µg/mL (≈ 70.1 µM) | 64 µg/mL (≈ 280 µM) | 32 µg/mL (≈ 140 µM) | 32 µg/mL (≈ 140 µM) | COc1cc2ccnc3c2c(c1O)N(C)C=C3 [ISOAAPTAMINE] | – | inactive | inactive | – | inactive | – | inactive

Further lines, the compound ahead of its results:

SMILES | EC50 (P388) | EC50 (OVCAR-3) | EC50 (SF-295) | EC50 (A498) | EC50 (KM-20L2) | EC50 (SK-MEL-5) | EC50 (NCI-H460) | MIC (Neisseria gonorrhoeae) | MIC (Streptococcus pneumoniae) | MIC (Staphylococcus aureus) | MIC (Cryptococcus neoformans [4]) | MIC (Micrococcus luteus [5]) | MIC (Enterococcus faecalis [6]) | Activity (Enterococcus faecalis [1]) | Activity (Candida albicans) | Activity (Escherichia coli) | Activity (Micrococcus luteus [2]) | Activity (Enterobacter cloacae) | Activity (Cryptococcus neoformans [3]) | Activity [7]
COC1=Cc2ccnc3ccnc(c23)C1(OC)OC | 59 µg/mL (≈ 228 µM) | – | – | – | – | – | – | – | – | – | – | – | – | – | – | – | – | – | – | –
COc1cc2ccnc3c2c(c1OC)NC=C3 [AAPTAMINE] | 3.6 µg/mL (≈ 15.8 µM) | 4.9 µg/mL (≈ 21.5 µM) | 4.1 µg/mL (≈ 18 µM) | 3.2 µg/mL (≈ 14 µM) | 3.6 µg/mL (≈ 15.8 µM) | 4.3 µg/mL (≈ 18.8 µM) | 3.2 µg/mL (≈ 14 µM) | – | – | – | – | – | – | – | – | – | – | – | – | –
COC1=Cc2ccnc3ccnc(c23)C1=O [DEMETHYLOXY-AAPTAMINE] | 0.31 µg/mL (≈ 1.46 µM) | 0.39 µg/mL (≈ 1.84 µM) | 2.8 µg/mL (≈ 13.2 µM) | 4.2 µg/mL (≈ 19.8 µM) | 2.1 µg/mL (≈ 9.9 µM) | 1 µg/mL (≈ 4.71 µM) | 2.3 µg/mL (≈ 10.8 µM) | – | – | – | – | – | – | – | – | – | – | – | – | –
